Source: paper PMC6585414 (Infection and Drug Resistance, 2019)
No end group written: not given here.

Experiments:
[1] = Serum biochemical factors after intraperitoneal injection; format: in vivo, mouse; settings: blood 48 h after the injection, mean ± standard deviation
Method in brief: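 Mice given PBS (control) or peptide at 50 or 100 μg/mouse by single ip injection (100 μL/mouse). Blood (0.2 mL) drawn 48 h later and serum GPT, GOT, total bilirubin and uric acid quantified. Five mice per group. Data shown as mean ± SD, compared by ANOVA, p<0.05 taken as significant.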

[2] = system: human embryonic kidney cells (HEK-293); test: MTT cytotoxicity assay; format: cell-based; settings: 1.56–50 μg/mL, 48 h, 37°C, in words (Figure 6)
Method in brief: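 HEK-293 cells seeded fresh at 1×10^5 cells/well, exposed to twofold serial peptide dilutions (1.56–50 μg/mL) at 37°C in 5% CO2 for 48 h. MTT (5 mg/mL stock, 10 μL) then added for 4 h. Formazan dissolved in 100% DMSO, absorbance read at 575 nm, percentage viable cells derived. Triplicate, three independent repeats, mean ± SD.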

Substance	Serum level of GOT ([1]; 50 μg/mouse ip) [U/L]	Serum level of GPT ([1]; 50 μg/mouse ip) [U/L]	Serum level of TBIL ([1]; 50 μg/mouse ip) [mg/dL]	Serum level of UA ([1]; 50 μg/mouse ip) [mg/dL]	Serum level of GOT ([1]; 100 μg/mouse ip) [U/L]	Serum level of GPT ([1]; 100 μg/mouse ip) [U/L]	Serum level of TBIL ([1]; 100 μg/mouse ip) [mg/dL]	Serum level of UA ([1]; 100 μg/mouse ip) [mg/dL]	Cytotoxic activity against HEK-293 [2]
FFHHIFRGAVHVGKTIHRLVTG-NH2 [I9A-piscidin-1]	8.96±1.12	6.67±0.47	0.21 ± 0.06	0.42 ± 0.07	10.86±1.07	7.17±0.37	0.51 ± 0.09	0.87 ± 0.09	
FFHHIFRGIVHVGKTAHRLVTG-NH2 [I16A-piscidin-1]	9.22±0.90	5.92±1.10	0.20 ± 0.04	0.39 ± 0.12	11.08±0.94	7.33±1.10	0.53 ± 0.08	0.77 ± 0.14	
FFHHIFRGIVHVGKTIHRLVTG-NH2 [Piscidin-1, reference compound]	9.48±1.06	5.83±0.52	0.19 ± 0.04	0.45 ± 0.06	10.64±0.97	4.62±0.42	0.27 ± 0.07	0.53 ± 0.08	highest cytotoxic activity
FFHHIFRGIVHVGKTKHRLVTG-NH2 [I16K-piscidin-1]	8.88±0.86	6.43±0.86	0.20 ± 0.05	0.41 ± 0.11	8.53±1.15				lowest activity against HEK-293 cells compared to other peptides
FFHHIFRGKVHVGKTIHRLVTG-NH2 [I9K-piscidin-1]	9.27±0.78	6.26±0.22	0.18 ± 0.07	0.43 ± 0.05	10.32±0.88	6.86±0.82	0.48 ± 0.10	0.81 ± 0.07	
